Reference: publication PMC11911394 (Nature Communications, 2025)
Each block holds one compound with its values, some of them ahead of it.

Tests used:
nirFAST [1] = test: Characterization of nirFAST with prototypical FAST; format: physicochemical; conditions: fluorogen bound to nirFAST
In short: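 His-tag-purified protein came from E. coli BL21(DE3) or Rosetta(DE3)pLysS, induced overnight with 1 mM IPTG at 16 °C and isolated on Ni-NTA. Spectra were recorded in PBS pH 7.4 at 25 °C on a plate reader. Quantum yield was measured in 96-well plates against a reference fluorogen:protein complex. Protein was 40 µM, with fluorogen usually 6 to 0.375 µM, giving >99% complex.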

[2] = format: physicochemical; conditions: exciting with red light
In short: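 Steady-state UV-Vis absorption and fluorescence spectra were recorded on a plate reader in PBS pH 7.4 at 25 °C.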

HeLa cells = test: Cell viability assay; format: cell-based; conditions: at the dose used for imaging; HeLa and HEK293T (Supplementary Fig. 8)
In short: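 HeLa cells were grown in MEM with phenol red, Glutamax I, 1 mM sodium pyruvate, 1% non-essential amino acids, 10% FBS and 1% penicillin–streptomycin at 37 °C and 5% CO₂. They were exposed to fluorogen at the indicated concentrations for 24 h. Viability was read as CellTiter-Glo luminescence on a plate reader, per kit protocol.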

nirFAST [3] = test: nirFAST labeling kinetics in live HeLa cells; format: cell-based; conditions: 10 µM fluorogen
zebrafish larvae = test: Imaging of injected nirFAST-expressing HEK293T cells in zebrafish larvae; format: in vivo, zebrafish (Danio rerio); conditions: zebrafish larvae 4 dpf, 45 min of treatment
In short: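 HEK293T cells were transfected with a nirFAST-P2A-EGFP plasmid and, after 24 h, suspended at 10,000,000 cells/mL in serum-free DMEM. About 5–10 nL was microinjected near the heart of 2 dpf nacre larvae anesthetized with 0.02% MS-222. Larvae were raised at 28 °C, and green-positive ones were chosen. At 4 dpf they were incubated 45 min with fluorogen, anesthetized, mounted laterally in 0.8% low-melt agarose and imaged confocally.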

[4] = test system: LAMP1–mCherry–FIREtag and nir-FIREmate–KIF17; test: nirCATCHFIRE control of lysosome positioning; format: cell-based; conditions: HeLa cells co-expressing LAMP1–mCherry–FIREtag and nir-FIREmate–KIF17

FQY of assembly with nirFAST (nirFAST [1]): 37%
SMILES: Cc1cc(/C=C2\SC(=S)NC2=O)cc(C)c1O [HBR-3,5DM]

FQY of assembly with nirFAST (nirFAST [1]): 24%
SMILES: COc1cc(/C=C2\SC(=S)NC2=O)cc(OC)c1O [HBR-3,5DOM]

fluorescence of free fluorogen [2]: completely non-fluorescent
SMILES: COc1cc(/C=C/C=C2\SC(=S)NC2=O)cc(OC)c1O [HPAR-3,5DOM, (Z)-5-((E)-3-(4-hydroxy-3,5-dimethoxyphenyl)allylidene)-2-thioxothiazolidin-4-one]
toxicity for mammalian cells (HeLa cells): non-toxic | time to complete labeling of nirFAST after fluorogen addition (nirFAST [3]): complete within twenty seconds | detection of nirFAST-expressing HEK293T cells in larvae (zebrafish larvae): efficiently detected | effect on lysosome positioning [4]: displacement of lysosomes from the perinuclear region to the cell periphery

Further lines, the compound ahead of its results:

SMILES: Cc1cc(/C=C2\SC(=S)NC2=O)c(C)cc1O [HBR-2,5DM]
fluorescence activation by nirFAST (nirFAST [1]): failed to activate efficiently the fluorescence

SMILES: Cc1cc(/C=C2\SC(=S)NC2=O)ccc1O [HMBR]
fluorescence activation by nirFAST (nirFAST [1]): failed to activate efficiently the fluorescence
